Measurements taken from article PMC10674630 (Diabetes, Metabolic Syndrome and Obesity, 2023).
Entries after “also recorded” stand apart in the source; their conditions may differ.

Legend:
[1] = system: SA 452; assay: Mutant prevention concentration, SA 452; assay type: cell-based, S. aureus
[2] = system: SA 452; conditions: for FICI: antibiotic + surfactin; for Fold Change: MIC of antibiotic, alone vs with surfactin
[3] = system: ATCC 25923; assay: Mutant prevention concentration, ATCC 25923; assay type: cell-based, S. aureus
Summary of the method: (§1)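 Strains were grown 24 h in MH broth, centrifuged at 4000×g for 10 min and resuspended to 1×1010 CFU/mL. […] MPC was the lowest concentration preventing colonies. MPC/MIC ratio defined the mutant selection window.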

[4] = system: ATCC 25923; conditions: for Fold Change: MIC of antibiotic, alone vs with surfactin; for FICI: antibiotic + surfactin
[5] = system: S. aureus (ATCC 25923 and MRSA SA 452); assay: Checkerboard assay, both strains; assay type: cell-based; conditions: for Conversion of resistance to sensitivity by surfactin: addition of at least 64 μg/mL of surfactin, ATCC 25923 and MRSA; for Interaction with surfactin (in words): S. aureus (ATCC 25923 and MRSA)
[6] = system: S. aureus (ATCC 25923 and MRSA SA 452); assay: Mutant prevention / resistance selection, both strains; assay type: cell-based; conditions: combination of oxacillin and surfactin
Summary of the method: as §1

Cc1onc(-c2ccccc2)c1C(=O)N[C@@H]1C(=O)N2[C@@H]1SC(C)(C)[C@@H]2C(=O)O [Oxacillin]
MIC/MPC ([1]; oxacillin alone, SA 452): >32
MIC ([1]; oxacillin alone, SA 452, unit not in table): 8
Decrease of MPC/MIC value ([1]; with surfactin vs oxacillin alone, MRSA): ≥ 2 fold
FICI [2]: 0.156
Interaction with surfactin (in words) [2]: significantly synergistic effects
MIC/MPC (text: MPC/MIC ratio) ([3]; oxacillin alone): 32
MIC ([3]; oxacillin alone, unit not in table): 0.5
Decrease of MPC/MIC value ([3]; with 64 μg/mL of surfactin vs oxacillin alone): 8 fold
Fold Change [4]: 8
FICI [4]: 0.25
Interaction with surfactin (in words) [4]: synergistic effects
Conversion of resistance to sensitivity by surfactin [5]: converted them to sensitivity
Interaction with surfactin (in words) [5]: synergies; also recorded: synergistic effects
Mutant selection window (MSW), in words [6]: narrowed the MSW for oxacillin against MRSA

CN(C)[C@@H]1C(O)=C(C(N)=O)C(=O)[C@@]2(O)C(O)=C3C(=O)c4c(O)cccc4[C@@](C)(O)[C@H]3C[C@@H]12 [Tetracycline]
Fold Change [2]: 128
FICI [2]: 0.133
Interaction with surfactin (in words) [2]: significantly synergistic effects
Fold Change [4]: 16
FICI [4]: 0.188
Interaction with surfactin (in words) [4]: synergistic effects
Conversion of resistance to sensitivity by surfactin [5]: converted them to sensitivity
Interaction with surfactin (in words) [5]: synergies; also recorded: synergistic effects

CNC(C)C1CCC(N)C(OC2C(N)CC(N)C(OC3OCC(C)(O)C(NC)C3O)C2O)O1 (stereo not drawn) [Gentamicin]
FICI [2]: 0.25
Interaction with surfactin (in words) [2]: significantly synergistic effects

CC1(C)S[C@@H]2[C@H](NC(=O)[C@H](N)c3ccccc3)C(=O)N2[C@H]1C(=O)O [Ampicillin]
Fold Change [2]: 128
FICI [2]: 0.133
Interaction with surfactin (in words) [2]: significantly synergistic effects
Fold Change [4]: 8
Interaction with surfactin (in words) [4]: synergistic effects
Conversion of resistance to sensitivity by surfactin [5]: converted them to sensitivity
Interaction with surfactin (in words) [5]: synergies; also recorded: synergistic effects

O=C(O)c1cn(C2CC2)c2cc(N3CCNCC3)c(F)cc2c1=O [Ciprofloxacin]
FICI [2]: 2

CC[C@H]1OC(=O)[C@H](C)[C@@H](O[C@H]2C[C@@](C)(OC)[C@@H](O)[C@H](C)O2)[C@H](C)[C@@H](O[C@@H]2O[C@H](C)C[C@H](N(C)C)[C@H]2O)[C@](C)(O)C[C@@H](C)C(=O)[C@H](C)[C@@H](O)[C@]1(C)O [Erythromycin]
FICI [2]: 2
